# Data from ChEMBL document CHEMBL4680120, “Novel anti-Alzheimer phenol-lipoyl hybrids: Synthesis, physico-chemical characterization, and biological evaluation” (Eur J Med Chem, 2020).
# Active and inactive are the calls of the source. No cut-off for these calls is given here.
# How the values were obtained:
# SH-SY5Y [1] = experiment: Cytotoxicity against human SH-SY5Y cells assessed as reduction in cell viability at 1 to 250 mg/l measured after 48 hrs by MTT assay; assay type: cell-based; details: dose 1-250 mg/L
# Procedure, shortened: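 SH-SY5Y cells grown in DMEM/F12 with 10% FBS and differentiated with retinoic acid (10 μM), seeded at 1×10^4 per well and cultured 24 h. Cells were given hybrids at 1–250 mg/L with or without Aβ1-42 (20 μM) for 48 h. MTT (5 mg/mL) added for 4 h at 37°C, DMSO solubilization, read at 570/630 nm. LDH read at 450 nm. Five independent experiments.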
# SH-SY5Y [2] = experiment: Neuroprotective activity against amyloid beta (1 to 42)-induced apoptosis in human SH-SY5Y cells assessed as necrotic cells at IC50 measured after 48 hrs by Annexin-V/Propidium iodide staining based flow cytometry (reference value: 6.99%); assay type: functional
# [3] = Solubility of compound in water by HPLC analysis; assay type: physicochemical
# [4] = Stability in simulated intestinal fluid at pH 6.8 assessed as relative difference measured after 30 mins in presence of pancreatin by HPLC analysis; assay type: ADME; details: simulated gi fluid, pH 6.8, 0.5 h
# Procedure, shortened: (§1)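 Incubation in simulated gastric fluid (pH 1.2, pepsin) or simulated intestinal fluid (pH 6.8, pancreatin). Aliquots deproteinized with ice-cold acetonitrile, centrifuged at 4°C and 12000 rpm for 10 min, filtered, analyzed by HPLC. RD% = (Ci − Cf)/Ci × 100. Stable if RD < 5%. Means of three experiments.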
# SH-SY5Y [5] = experiment: Neuroprotective activity against amyloid beta (1 to 42)-induced toxicity in human SH-SY5Y cells assessed as decrease in BDNF mRNA expression at IC50 measured after 48 hrs by SYBR green dye based RT-qPCR analysis; assay type: functional, cell-based
# Procedure, shortened: (§2)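 Differentiated SH-SY5Y cells in 6-well plates treated 48 h with Aβ1-42 (20 μM) with or without hybrid. mRNA of AD-related genes measured by RT-qPCR, normalized to β-actin. Expressed as fold change versus untreated cells. Triplicate experiments.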
# SH-SY5Y [6] = experiment: Neuroprotective activity against amyloid beta (1 to 42)-induced toxicity in human SH-SY5Y cells assessed as decrease in APH1alpha mRNA expression at IC50 measured after 48 hrs by SYBR green dye based RT-qPCR analysis; assay type: functional, cell-based; procedure, shortened: as §2
# [7] = Stability in simulated intestinal fluid at pH 6.8 assessed as relative difference measured after 180 mins in presence of pancreatin by HPLC analysis; assay type: ADME; details: simulated gi fluid, pH 6.8, 3 h; procedure, shortened: as §1
# [8] = Stability in simulated intestinal fluid at pH 6.8 assessed as relative difference measured after 120 mins in presence of pancreatin by HPLC analysis; assay type: ADME; details: simulated gi fluid, pH 6.8, 2 h; procedure, shortened: as §1
# SH-SY5Y [9] = experiment: Neuroprotective activity against amyloid beta (1 to 42)-induced apoptosis in human SH-SY5Y cells assessed as decrease in DNA fragmentation at IC50 measured after 48 hrs by Hoechst 33258 staining based fluorescence microscopic assay; assay type: functional, cell-based
# Procedure, shortened: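 Differentiated SH-SY5Y cells, 4×10^4 per well, exposed 48 h to Aβ1-42 (20 μM) with or without hybrid. Fixed in 4% paraformaldehyde for 30 min, stained with Hoechst 33258 for 15 min. Nuclear chromatin condensation and DNA fragmentation scored by fluorescence microscopy at ×200.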
# [10] = Stability in simulated intestinal fluid at pH 6.8 assessed as relative difference measured after 60 mins in presence of pancreatin by HPLC analysis; assay type: ADME; details: simulated gi fluid, pH 6.8, 1 h; procedure, shortened: as §1
# [11] = Stability in simulated intestinal fluid at pH 6.8 assessed as relative difference measured after 15 mins in presence of pancreatin by HPLC analysis; assay type: ADME; details: simulated gi fluid, pH 6.8, 0.25 h; procedure, shortened: as §1
# Erythrocyte [12] = experiment: Antioxidant activity in human RBC assessed as increase in total antioxidant capacity level up to 400 ug/ml measured after 72 hrs relative to control; assay type: functional; details: dose microg/ml <=400
# Erythrocyte [13] = experiment: Cytoprotective activity against H2O2-induced oxidative damage in human RBC assessed as increase in cell viability measured after 72 hrs by LDH release assay; assay type: functional, cell-based
# Procedure, shortened: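 Heparinized whole blood cultured with phytohemagglutinin. Cells were co-incubated with 50 or 100 μM hybrid and H2O2 (25 μM). Viability was read by MTT: lymphocytes at 2×10^5 per well, MTT 4 h at 37°C, formazan dissolved in DMSO, absorbance 570 nm. LDH release was measured on 100 μL medium with a commercial kit. Results are relative to untreated control.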
# [14] = Stability in simulated intestinal fluid at pH 6.8 assessed as hydrolysis measured immediately in presence of pancreatin by HPLC analysis; assay type: ADME; details: simulated gi fluid; procedure, shortened: as §1
# Erythrocyte [15] = experiment: Cytoprotective activity against H2O2-induced oxidative damage in human RBC assessed as restoration of antioxidant activity at 50 to 100 uM measured after 72 hrs by TAC assay relative to control; assay type: functional; details: dose 50-100 µM
SMILES,Activity (SH-SY5Y [1]),Activity (SH-SY5Y [2]) [%],solubility [3] [µg/mL],fold change (FC) [4] [%],Activity (SH-SY5Y [5]),Activity (SH-SY5Y [6]),fold change (FC) [7] [%],fold change (FC) [8] [%],Activity (SH-SY5Y [9]),fold change (FC) [10] [%],fold change (FC) [11] [%],Activity (Erythrocyte [12]) [%],Activity (Erythrocyte [13]),Stabilty [14],Activity (Erythrocyte [15]) [%]
COc1cc(/C=C/C(=O)NCCCNC(=O)CCCCC2CCSS2)ccc1O (configuration not stated),Non-Toxic,1.13,49,0.86,Active,Active,3.46,2.5,Active,1.04,0.54,6.7,Dose-dependent effect,–,–
O=C(CCCCC1CCSS1)NCCCCCOC(=O)Cc1ccc(O)c(O)c1 (configuration not stated),Non-Toxic,1.04,–,–,Active,Active,–,–,Active,–,–,32.3,Dose-dependent effect,Unstable,79.2
